Series [1] can be described thus: folding enthalpy; higher = less favourable; fluorescence melt of hairpins on a sequencing array, two-state fit. The following applies: sodium 0.088 M. Summed up: (§1)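 Cy3 fluorescence of library hairpins on a sequenced MiSeq flow cell, with annealed Cy3 and quencher oligos, was imaged in 50 mM Na-HEPES pH 8.0, 25 mM NaCl in 2.5 °C steps up to 60 °C. Signals were normalised to pre-quench Cy3 and to control variants. Melting temperature and folding enthalpy came from bootstrapped two-state fits, inverse-variance combined over four replicates. Fitted temperatures were raised by 9.35 °C to match UV melts.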

Series [2] is described as follows: melting temperature; fluorescence melt of hairpins on a sequencing array, two-state fit, raised by 9.35 °C to match UV melts. Conditions: sodium 0.088 M. Summed up:
as §1

Data on 37 sequences can be found in the array DNA melting data of Ke et al. (doi:10.1101/2024.01.08.574731).

In the case of GTCAAACGAAAGTTGGAC (((.(((....))).))), the folding enthalpy in series [1] is -24.8 kcal/mol. Moreover, in series [2], the Tm came out at 49.9 °C.

Regarding GGAAGAGGAAACTTTTCC ((((.((....)).)))), the folding enthalpy in series [1] was -15.8 kcal/mol. Further, the Tm in series [2] turned out to be 32.8 °C.

On to GGATTTCGAAAGAAGTCC (((.(((....))).))), for which the folding enthalpy in series [1] was -36.2 kcal/mol. For the same sequence, the Tm in series [2] is 49.3 °C.

For the sequence GTGGCCGGAAACAGCCAC (((((.(....).))))), the folding enthalpy in series [1] was -47.6 kcal/mol. Besides, the Tm in series [2] stood at 54.5 °C.

As for GCGACAATTCGC ((((....)))), the folding enthalpy in series [1] was -17.2 kcal/mol. The Tm in series [2] was 44.8 °C.

On to GTCATGGGAAACCATGGC (.(((((....))))).), for which the folding enthalpy in series [1] was -24.1 kcal/mol. The Tm in series [2] is 53.2 °C.

As for GCGCGGCGAAAGCCTTGC ((..(((....)))..)), the folding enthalpy in series [1] is -16 kcal/mol. Besides, in series [2], the Tm came out at 46.1 °C.

For GCTAGTGGAAACGTTAGC ((((..(....)..)))), in series [1], the folding enthalpy is -20.1 kcal/mol. The Tm in series [2] turned out to be 36.4 °C.

In the case of GTTGCCGAAAGGCTGAAC ((((((....)))..))), the folding enthalpy in series [1] is -9.17 kcal/mol. The Tm in series [2] is 31.4 °C.

With GCGGCGCGAAAGCACAGC ((.(.((....)).).)), the folding enthalpy in series [1] was -29.9 kcal/mol. Also, the Tm in series [2] is 63.7 °C.

Regarding GCGTCAGGAAACTGATGC ((.((((....)))).)), the folding enthalpy in series [1] was -43.6 kcal/mol. The Tm in series [2] turned out to be 54.5 °C.

Consider GATCTGGCGTCAGATC ((((((....)))))), for which, in series [1], the folding enthalpy was -31.8 kcal/mol. Further, in series [2], the Tm was determined as 50.9 °C.

As for GATCGACGGGTCGATC ((((((....)))))), in series [1], the folding enthalpy was -46 kcal/mol. For the same sequence, the Tm in series [2] was 63.3 °C.

With GACCGTGAAAACGGTC ((((((....)))))), in series [1], the folding enthalpy is -41.1 kcal/mol. The Tm in series [2] was found to be 68.1 °C.

With GATCGGAATGCCGATC ((((((....)))))), the folding enthalpy in series [1] is -33.7 kcal/mol. Besides, in series [2], the Tm was 54.9 °C.

Take GTAGTAGAAATACTAC ((((((....)))))): the folding enthalpy in series [1] is -26.1 kcal/mol. Moreover, the Tm in series [2] amounted to 43.1 °C.

For GACTTGGGAAACTAAGTC (((((.(....).))))), in series [1], the folding enthalpy was -28.2 kcal/mol. The Tm in series [2] turned out to be 42.5 °C.

As for GCGGGCGAAAGCCGACGC ((((((....)))..))), the folding enthalpy in series [1] is -19.9 kcal/mol. For the same sequence, the Tm in series [2] was found to be 61.9 °C.

As to GGGAGTGGAAACACCCCC (((.(((....))).))), in series [1], the folding enthalpy is -19 kcal/mol. The Tm in series [2] was 49.2 °C.

As to GATCAGTTACCTGATC ((((((....)))))), the folding enthalpy in series [1] was -37 kcal/mol. Moreover, in series [2], the Tm came out at 50.9 °C.

Consider GGAGTCGAAAGACATTCC ((((((....)))..))), for which, in series [1], the folding enthalpy is -12.7 kcal/mol. The Tm in series [2] came to 27.9 °C.

GATCACCACTGTGATC ((((((....)))))): the folding enthalpy in series [1] is -43.5 kcal/mol. Further, the Tm in series [2] was 56.1 °C.

For GATCCTTAAAAGGATC ((((((....)))))), in series [1], the folding enthalpy is -41.7 kcal/mol. In series [2], the Tm was determined as 49.7 °C.

On to GATCCCATTAGGGATC ((((((....)))))), for which the folding enthalpy in series [1] was -36.5 kcal/mol. Besides, the Tm in series [2] amounted to 63 °C.

On to GCGTTTCGAAAGAAGCGC (((.(((....))).))), for which, in series [1], the folding enthalpy was -37.9 kcal/mol. The Tm in series [2] is 63.1 °C.

For the sequence GGGAGCGAAAGCTGCCC ((((((....))).))), the folding enthalpy in series [1] is -15.1 kcal/mol. Moreover, the Tm in series [2] was determined as 60.5 °C.

GCTGAGCGAAAGCGCGGC ((.(.((....)).).)): in series [1], the folding enthalpy was -26.3 kcal/mol. Further, the Tm in series [2] came out at 63 °C.

Turning to GCTATGACGAAAGTCAGC (((..(((....)))))), the folding enthalpy in series [1] is -13.2 kcal/mol. The Tm in series [2] stood at 42 °C.

Regarding GCAAAGCGAAAGCATAGC ((.(.((....)).).)), the folding enthalpy in series [1] was -9.41 kcal/mol. Further, the Tm in series [2] was determined as 33.4 °C.

For GTAGGTCGAAAGACGTAC (((.(((....))).))), the folding enthalpy in series [1] is -36.2 kcal/mol. Also, the Tm in series [2] stood at 51.7 °C.

GACGTAGGAAACTGCGTC ((((.((....)).)))): the folding enthalpy in series [1] is -45.2 kcal/mol. Further, in series [2], the Tm was 51.5 °C.

With GTGCACGGAAACGTGCGC (.(((((....))))).), the folding enthalpy in series [1] is -14.7 kcal/mol. In addition, the Tm in series [2] was determined as 63.9 °C.

For the sequence GCGATGCGAAAGCGACGC (((..((....))..))), the folding enthalpy in series [1] is -29.5 kcal/mol. Besides, the Tm in series [2] stood at 65.7 °C.

As for GGCCTAGGAAACTGGGTC (.((.((....)).)).), in series [1], the folding enthalpy was -28.5 kcal/mol. Besides, in series [2], the Tm was determined as 40.9 °C.

On to GCCTGTCCGAAAGGAGGC (((..(((....)))))), for which the folding enthalpy in series [1] is -19.2 kcal/mol. Further, in series [2], the Tm was 46.6 °C.

In the case of GTCGATCCGAAAGGAGAC (((..(((....)))))), the folding enthalpy in series [1] was -22.7 kcal/mol. For the same sequence, the Tm in series [2] was 40 °C.

For GTGGGCGAAAGCCTGCAC ((((((....)))..))), the folding enthalpy in series [1] is -12.4 kcal/mol. In series [2], the Tm stood at 45.3 °C.
